Measured values pooled from the literature.
Each line is one published result; the experiments were not run side by side. Converted amounts (≈) assume the structure as drawn.

O=C(Nc1ccc2ccccc2c1)c1ccc(COC(Cn2ccnc2)c2ccc(Cl)cc2Cl)cc1 (centres unmarked) has an MIC80 of 32 µg/mL (≈ 62 µM) (Pichia kudriavzevii; microbial growth, broth dilution).
The MIC of CC(C)c1ccc(/C=C2\N=C(SCC(=O)O)N(c3ccccc3)C2=O)cc1 is reported as 12 µg/mL (≈ 31.5 µM) (Fusarium solani; microbial growth, broth dilution).
With Cc1ccc(NC(=O)c2ccc(COC(Cn3ccnc3)c3ccc(Cl)cc3Cl)cc2)cc1 (centres unmarked) the MIC80 was 0.125 µg/mL (≈ 0.26 µM) (Pichia kudriavzevii; microbial growth, broth dilution).
The IC50 of CC1=C(Cn2cc(COC3COC3)nn2)C(=O)c2ccccc2C1=O is reported as 1080 nM (Schistosoma mansoni; parasite growth; 72 h, larva).
The MIC80 of OC(Cn1cncn1)(Cn1cncn1)c1ccc(F)cc1F is reported as 16 µg/mL (≈ 52.2 µM) (Pichia kudriavzevii; microbial growth, broth dilution).
The IC50 of CC1=C(Cc2cn(CCN3CCC(F)(F)CC3)nn2)C(=O)c2ccccc2C1=O is reported as 1600 nM (Schistosoma mansoni; parasite growth; 72 h, larva).
The MIC80 of O=C(Nc1cccc(Cl)c1)c1ccc(COC(Cn2ccnc2)c2ccc(Cl)cc2Cl)cc1 (centres unmarked) is reported as 0.25 µg/mL (≈ 0.499 µM) (Pichia kudriavzevii; microbial growth, broth dilution).
With Cc1nnc(-c2ccc3ccn(CC(=O)Nc4ccccc4Cl)c3c2)o1 the EC50 was 431 nM (Plasmodium knowlesi; parasite growth, SYBR Green; 30 h, blood stage).
With O=C(Nc1ccc2cccnc2c1)c1ccc(COC(Cn2ccnc2)c2ccc(Cl)cc2Cl)cc1 (centres unmarked) the MIC80 was 8 µg/mL (≈ 15.5 µM) (Pichia kudriavzevii; microbial growth, broth dilution).
The IC50 of CC1=C(Cn2cc(CN3CCNCC3)nn2)C(=O)c2ccccc2C1=O is reported as 930 nM (Schistosoma mansoni; parasite growth; 72 h, larva).
The MIC of C#CCON=C1C=CC(=C(C#N)c2ccccc2)C=C1 is reported as 32 µg/mL (≈ 123 µM) (Pichia kudriavzevii; microbial growth, broth dilution; ATCC14243; 48 h).
For CC1=C(Cn2cc(CN3CCN(C(=O)OC(C)(C)C)CC3)nn2)C(=O)c2ccccc2C1=O, the IC50 was 1500 nM (Schistosoma mansoni; parasite growth; 72 h, larva).
With C=CC(=O)ON=C1C=CC(=C(C#N)c2ccccc2)C=C1 the MFC was 16 µg/mL (≈ 57.9 µM) (Pichia kudriavzevii; microbial killing, broth dilution; ATCC14243; 48 h).
For CC1=C(Cn2cnc([N+](=O)[O-])n2)C(=O)c2ccccc2C1=O, the IC50 was 860 nM (Schistosoma mansoni; parasite growth; 72 h, larva).
C#CCOC(=O)ON=C1C=CC(=C(C#N)c2ccccc2)C=C1 gave an MFC of 32 µg/mL (≈ 105 µM) (Pichia kudriavzevii; microbial killing, broth dilution; ATCC14243; 48 h).
For COc1ccc(NC(=O)c2ccc(COC(Cn3ccnc3)c3ccc(Cl)cc3Cl)cc2)cc1 (centres unmarked), the MIC80 was 0.125 µg/mL (≈ 0.252 µM) (Pichia kudriavzevii; microbial growth, broth dilution).
The MFC of CC(=O)ON=C1C=CC(=C(C#N)c2ccccc2)C=C1 is reported as 16 µg/mL (≈ 60.5 µM) (Pichia kudriavzevii; microbial killing, broth dilution; ATCC14243; 48 h).
The IC50 of CC1=C(Cn2ccnc2[N+](=O)[O-])C(=O)c2ccccc2C1=O is reported as 1030 nM (Schistosoma mansoni; parasite growth; 72 h, larva).
With N#CC(=C1C=CC(=NOC(=O)OCc2ccccc2)C=C1)c1ccccc1 the MFC was 256 µg/mL (≈ 718 µM) (Pichia kudriavzevii; microbial killing, broth dilution; ATCC14243; 48 h).
O=C(Nc1ccc(F)cc1)c1ccc(COC(Cn2ccnc2)c2ccc(Cl)cc2Cl)cc1 (centres unmarked) has an MIC80 of 0.06 µg/mL (≈ 0.124 µM) (Pichia kudriavzevii; microbial growth, broth dilution).
CC1=C(Cn2ccnn2)C(=O)c2ccccc2C1=O has an IC50 of 1050 nM (Schistosoma mansoni; parasite growth; 72 h, larva).
For CCON=C1C=CC(=C(C#N)c2ccccc2)C=C1, the MIC was 256 µg/mL (≈ 1020 µM) (Pichia kudriavzevii; microbial growth, broth dilution; ATCC14243; 48 h).
OC(Cn1cncn1)(Cn1cncn1)c1ccc(F)cc1F gave an MIC of 0.7 µg/mL (≈ 2.29 µM) (Pichia kudriavzevii; microbial growth, broth dilution; ATCC6258; 48 h).
